Bioassay records (PubChem BioAssay)
Shown are actives, neighbours in structure and some others; about 2.3% of the full set was active somewhere.
PLC-gamma1 inh = PLC-gamma1 (human) inhibition, primary screen. 370,000 compounds, 0.84% hits. inhibition, % at 12.2 µM. P19174. AID 720700. purified PLC-gamma1, fluorogenic substrate, fluorescence; in the data active = inhibition above about 9.5%
PLC-beta3 inh = inhibitors of human phospholipase C beta3; Q01970; Purified PLC-beta3, fluorogenic substrate, fluorescence; inhibition, % at 12.2 µM; 370,000 compounds, 0.18% hits; AID 720704; in the data active = inhibition above about 11%
ADAM10 inh = inhibitors of human ADAM10 | O14672 | recombinant ADAM10, EDANS/DABCYL FRET peptide cleavage, 3 h | inhibition, % at 7 µM | 370,000 compounds, 0.62% hits;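 active = inhibition above a per-campaign cutoff equal to the mean of compounds falling between control-based bounds plus 3 SD, cut at about 20% in these data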
DDE Tn6 FP inh = inhibitors of Tn6 peptide binding to human fibrin DD(E) | inhibition, % at 8.3 µM | 370,000 compounds, 0.21% hits | P02675 | Fibrin DD(E) TRITC-Tn6 fluorescence polarization displacement | AID 720509;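 active = inhibition above a per-campaign cutoff: mean of compounds within control limits plus 3 SD, cut at about 15% in these data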
DDE Tn7 FP inh = inhibitors of Tn7 peptide binding to human fibrin DD(E) | FP displacement of FITC-Tn7 peptide from fibrin DD(E); 0% = median of compound wells per plate | inhibition, % at 8.3 µM | 370,000 compounds, 0.13% hits | AID 720508;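 active = inhibition above the mean of compounds falling within the control limits plus 3 SD of them, cut at about 14% in these data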
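Assay system: Fibrin-DD(E) protein isolated from polymerized human fibrin clots; read-out basis: percent inhibition; medium: Tris/NaCl/CaCl2 buffer, pH 7.8; signal: FP measurement; incubation: 10 min plus 3 h, room temperature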
ADAM17 inh = inhibitors of human ADAM17; recombinant ADAM17, EDANS/DABCYL FRET peptide cleavage; inhibition, % at 6.95 µM; 370,000 compounds, 0.83% hits; AID 720648;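 active = inhibition above the mean of compounds lying between control limits plus 3 SD, set per campaign, cut at about 8.5% in these data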
Target sequence (P78536 215-824 limits assumed): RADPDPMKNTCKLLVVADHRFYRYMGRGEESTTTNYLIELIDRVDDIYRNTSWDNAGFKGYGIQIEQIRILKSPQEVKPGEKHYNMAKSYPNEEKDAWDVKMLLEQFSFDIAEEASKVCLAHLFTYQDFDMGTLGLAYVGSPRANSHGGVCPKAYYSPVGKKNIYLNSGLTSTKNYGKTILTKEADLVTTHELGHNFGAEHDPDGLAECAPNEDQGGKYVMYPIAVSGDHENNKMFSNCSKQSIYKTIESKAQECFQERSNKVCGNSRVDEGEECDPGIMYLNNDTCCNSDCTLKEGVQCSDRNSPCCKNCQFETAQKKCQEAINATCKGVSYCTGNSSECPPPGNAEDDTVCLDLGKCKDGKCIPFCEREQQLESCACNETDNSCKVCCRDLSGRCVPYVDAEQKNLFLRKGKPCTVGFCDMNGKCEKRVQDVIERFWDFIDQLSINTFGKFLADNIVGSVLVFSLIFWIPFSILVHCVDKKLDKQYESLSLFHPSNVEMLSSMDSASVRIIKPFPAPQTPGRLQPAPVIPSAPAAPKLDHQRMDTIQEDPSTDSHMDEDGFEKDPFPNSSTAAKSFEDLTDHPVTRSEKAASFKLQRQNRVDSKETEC
DDE Tn7 confirm = confirmation of inhibitors of Tn7 binding to human fibrin DD(E); 460 compounds, 5% hits; FP displacement of TRITC-Tn7 peptide from DD(E); 0% set at plate's compound-well median; AID 720628; shares compounds with DDE Tn7 FP inh; inhibition, % at 8.3 µM;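 active = inhibition above the campaign cutoff, the mean of compounds within control limits plus 3 SD, cut at about 14% in these data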;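 note: displacers lower polarization since freed probe rises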
Tn7 DDE ctr = counter-screen for inhibitors of Tn7 peptide binding to fibrin DD(E); shares compounds with DDE Tn7 FP inh; TRITC-Tn7 probe displacement, fluorescence polarization; inhibition, % at 8.3 µM; 460 compounds, 3% hits; AID 720633;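 active = inhibition above the cutoff, the mean of compounds lying between the control bounds plus 3 SD of those compounds, cut at about 17% in these data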
Of the large screens only hits and unclear results are named; the others gave an inactive call (follow-up assays come after a bar, where shown).

O=C(Nc1cc(S(=O)(=O)Nc2ccccc2Cl)ccc1O)c1cc2c(s1)CCCC2	none
CCCCNc1ccc2c3c(cccc13)C(=O)N(CCCC)C2=O	DDE Tn7 FP inh 47 | DDE Tn7 confirm inactive | Tn7 DDE ctr 19
CCOC(=O)[C@]12CCCCC/C=C\1N(Cc1ccc(OC)cc1)C(=O)[C@H]2CC(=O)N1CCSCC1	none
CC1=C(C(=O)OC(C)C)C(c2ccc3c(c2)OCO3)NC(=O)N1 (centres undefined)	DDE Tn7 FP inh 16 | DDE Tn7 confirm inactive | Tn7 DDE ctr inactive
COC(=O)[C@]12C[C@H](CC(=O)NCc3ccccc3)C(=O)N(Cc3ccco3)C1=C[C@H](C1CCCC1)O[C@@H]2C	none
Nc1nc(-n2cnnc2)nn1-c1ccccc1	none
Cc1ccc(NC(=O)C2CC(O)CN2C(=O)OCc2ccccc2)cc1C (centres undefined)	DDE Tn7 FP inh 15 | DDE Tn7 confirm inactive | Tn7 DDE ctr inactive
O=C(CCCOc1ccc(Cl)cc1)N1CCCCCC1	DDE Tn7 FP inh 14 | DDE Tn7 confirm inactive | Tn7 DDE ctr inactive
CCOc1ccc(CCN2C(=S)N([C@@H](Cc3ccc(O)cc3)CN3CCC[C@@H]3CN3C(=S)NC[C@@H]3CC(C)C)C[C@@H]2CC(C)C)cc1	DDE Tn7 FP inh 14 | DDE Tn7 confirm inactive | Tn7 DDE ctr inactive
O=C(Cn1nnc(-c2ccc(F)cc2)n1)Nc1ccc2c(c1)OCCO2	DDE Tn7 FP inh 15 | DDE Tn7 confirm inactive | Tn7 DDE ctr inactive
CCCN1C(=O)c2cccc3c(N4CCCCC4)ccc(c23)C1=O	DDE Tn7 FP inh 16 | DDE Tn7 confirm inactive | Tn7 DDE ctr inactive
Cc1ccc(/C=N/N2CCN(Cc3ccc(C)cc3)CC2)cc1	none
COc1ccccc1-c1ccccc1C1=CC(=O)CC(C)(C)C1=O	DDE Tn7 FP inh 13.8 | DDE Tn7 confirm inactive | Tn7 DDE ctr inactive
CCCNC(=O)C1(C)CCCN(C(=O)c2cccnc2Oc2ccccc2)C1 (centres undefined)	DDE Tn7 FP inh 14.1 | DDE Tn7 confirm inactive | Tn7 DDE ctr inactive
Cc1ccc(-n2c(-c3ccccc3)c[nH]c2=S)cc1	none
CCOC(=O)C1=C(C)Nc2ccccc2N/C1=N\S(=O)(=O)c1cc(C(=O)O)ccc1Cl	none
O=C(Nc1ccccc1N1CCCCC1)c1cccc(Cl)c1	DDE Tn7 FP inh 14 | DDE Tn7 confirm inactive | Tn7 DDE ctr inactive
COC(=O)[C@H](C)NC(=O)[C@H](CC(C)C)NC(=O)OC(C)(C)C	none
CCOP(=O)(c1ccccc1)C(O)c1ccc([N+](=O)[O-])cc1 (centres undefined)	DDE Tn7 FP inh 16 | DDE Tn7 confirm inactive | Tn7 DDE ctr inactive
CC1CCN(C(=O)c2ccc(COc3ccccc3Cl)o2)CC1	none
CC1CCCCN1C(=O)COC(=O)Cc1c[nH]c2ccccc12 (centres undefined)	DDE Tn7 FP inh 15 | DDE Tn7 confirm inactive | Tn7 DDE ctr inactive
CCCCNC(=O)CCC(=O)Nc1ccc2nc(N3CCOCC3)cc(C)c2c1	none
COc1ccc2c(Cl)c(C(=O)N/N=C3\CCCC(=O)C3)sc2c1	DDE Tn7 FP inh 32.1 | DDE Tn7 confirm inactive | Tn7 DDE ctr inactive
Nc1nc(N2C(=O)C3CC=CCC3C2=O)nn1-c1ccccc1 (centres undefined)	DDE Tn7 FP inh 16 | DDE Tn7 confirm inactive | Tn7 DDE ctr inactive
CCOc1ccc(-n2c(SCC(=O)Nc3ccc(S(=O)(=O)Nc4cc(C)nc(C)n4)cc3)nnc2-c2ccc(C)cc2)cc1	none
Cc1c(NC(=O)C2CCCN(S(=O)(=O)c3ccccc3[N+](=O)[O-])C2)c(=O)n(-c2ccccc2)n1C (centres undefined)	none
Cc1cc(-c2ccc(C(C)C)c(S(=O)(=O)Nc3ccccn3)c2)on1	DDE Tn7 FP inh 18 | DDE Tn7 confirm inactive | Tn7 DDE ctr inactive
CCOC(=O)c1sc(SC)nc1N	none
CC(C)NC(=O)Nc1ccc2c(c1)C(=O)N([C@H](C)CO)C[C@H](C)[C@@H](CN(C)S(=O)(=O)c1cccs1)O2	none
CCCC(=O)OC12CCCN(C1)/C(=C/c1cccc(OC)c1)C2 (centres undefined)	none
O=C(Cc1ccccc1)NNC(=S)Nc1ccccc1	none
Nc1[nH]c(C(=O)c2ccc(Cl)cc2)c(-c2ccc(Br)cc2)c1C(=O)NCCc1c[nH]c2ccccc12	none
COc1cccc(/C=N\NC(=O)c2ccc(Cn3cc(Br)c([N+](=O)[O-])n3)o2)c1O	DDE Tn7 FP inh 14 | DDE Tn7 confirm inactive | Tn7 DDE ctr inactive
O=C(Nc1ccccc1)c1cccc(N2C(=O)C3C4C=CC(C4)C3C2=O)c1 (centres undefined)	none
COc1ccc(C)cc1NC(=O)CSc1nnc(-c2n[nH]c3c2CCC3)n1N	none
O=C(CCn1nnc(-c2cccs2)n1)NCc1cccs1	none
Oc1ccccc1-c1cc(-c2ccc(F)cc2)n[nH]1	none
c1ccc(-c2nnc3n2N=C(c2ccc4ccccc4c2)CS3)cc1	none
CN(C)S(=O)(=O)N1CCC(Oc2ccc(C(=O)N3C[C@@H]4CCC[C@H]3C4)cc2)CC1	DDE Tn7 FP inh 14.1 | DDE Tn7 confirm inactive | Tn7 DDE ctr inactive
CCCOC(=O)c1ccc(OCC(O)CN2CCN(C(=O)c3ccccc3)CC2)cc1 (centres undefined)	none
Cc1onc(C(=O)Nc2sc3c(c2C(N)=O)CCCC3)c1[N+](=O)[O-]	DDE Tn7 FP inh 16.4 | DDE Tn7 confirm inactive | Tn7 DDE ctr inactive
COc1ccc(CCNC(=O)CC2SC(=NCc3ccccc3)NC2=O)cc1 (centres undefined)	DDE Tn7 FP inh 15 | DDE Tn7 confirm inactive | Tn7 DDE ctr inactive
NS(=O)(=O)c1ccc(CNC(=O)Cc2ccccc2[N+](=O)[O-])cc1	DDE Tn7 FP inh 15.3 | DDE Tn7 confirm inactive | Tn7 DDE ctr inactive
Cc1noc(C)c1S(=O)(=O)Nc1ccc2c(c1)C(=O)N([C@@H](C)CO)C[C@H](C)[C@@H](CN(C)Cc1ccc(C(F)(F)F)cc1)OCCCC[C@H](C)O2	DDE Tn7 FP inh 14.5 | DDE Tn7 confirm inactive | Tn7 DDE ctr inactive
O=C1CC(N(CCc2ccccc2)C(=S)Nc2ccccc2)C(=O)N1c1ccc(F)cc1 (centres undefined)	none
CC1(c2nnnn2Cc2ccccc2)CCCCC(=O)N1Cc1cccs1 (centres undefined)	none
